High-throughput results from PubChem.
MC4R barr agon: human MC4R agonism via beta-arrestin; activation, % at 8.9 µM; U2OS MC4R beta-arrestin complementation, luminescence; percent of melanotan II response, DMSO zero; 360,000 tested, 0.98% active; AID 540308;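 active means activation above a per-plate cutoff, the mean activation of sample wells on that plate plus 3 SD, cut at about 8% in these data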
Target sequence (P32245 whole entry, looked up): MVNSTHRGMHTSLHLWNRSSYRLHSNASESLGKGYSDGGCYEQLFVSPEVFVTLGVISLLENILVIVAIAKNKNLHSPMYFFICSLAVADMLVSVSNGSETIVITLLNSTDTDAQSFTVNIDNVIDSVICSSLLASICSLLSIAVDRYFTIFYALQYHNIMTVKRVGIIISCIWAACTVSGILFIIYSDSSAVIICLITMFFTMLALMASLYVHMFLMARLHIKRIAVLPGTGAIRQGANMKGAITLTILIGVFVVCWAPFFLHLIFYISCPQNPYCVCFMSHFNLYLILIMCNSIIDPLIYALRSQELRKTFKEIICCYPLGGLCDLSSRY
XBP1 UPR activ: activators of adaptive arm of unfolded protein response (XBP1). CHO-XBP1 luciferase reporter, IRE1-XBP1 UPR activation, luminescence; percent of tunicamycin response, DMSO as zero. activation, % at 20 µM. 330,000 tested, 0.33% active. AID 463104;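 active means versus positive control, 20 µM dose yields 30% or more activation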;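 further: 100% = tunicamycin at 10 µg/mL and 0% = DMSO only wells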
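incubation = overnight seeding at 37 °C, 6 h compound treatment at 37 °C | assay system = CHO-XBP1 cells stably carrying IRE1-XBP1-driven luciferase reporter | input = 1000 cells per well | detection = luciferase luminescence | dosing = single point, 20 µM final compound, 1% DMSO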
CHOP UPR activ: activators of apoptotic arm of unfolded protein response (CHOP) | CHO-CHOP luciferase reporter, UPR activation, luminescence; percent of tunicamycin response over DMSO baseline | activation, % at 10 µM | 330,000 tested, 0.34% active | AID 449763;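 active means at 10 µM dose, activation of 40% or more, normalized to positive control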;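 further: 100% = tunicamycin at 10 µg/mL and 0% = DMSO alone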
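Evaluation: % reporter activation, DMSO baseline versus tunicamycin full activation; System: CHO-CHOP luciferase reporter cell line; Input: 500 cells/well; Incubation: 6 h compound treatment, 37 °C; Measured by: Steady-Glo luciferase luminescence; Dosing: one dose, 10 µM in 0.5% DMSO; Buffer or medium: F12 medium, 10% FBS; Benchmarks: positive tunicamycin 10 µg/mL, negative DMSO alone.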
MC4R antag cAMP: blocks human MC4R cAMP signaling. P32245. inhibition, % at 6.5 µM. AID 540295. MC4R-expressing cells, MTII-stimulated cAMP, LANCE TR-FRET. 360,000 tested, 0.48% active;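 active means inhibition above its plate's cutoff, the mean of tested wells on that plate plus 3 SD, cut at about 29% in these data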;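 further: 0% = Melanotan II alone and 100% = Melanotan II plus saturating MCL0020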
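system = U2OS cells with stable human MC4R expression | also added = Melanotan II challenge after compound preincubation | dosing = one concentration, 6.5 µM nominal | incubation = compound 30 min, challenge 1 h, detection 1 h | measured by = TR-FRET with Eu-cAMP and labeled anti-cAMP, 671 nm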
A1 inh: inhibitors of the anti-apoptotic protein A1, read as caspase activation; MEF A1-2A-BIM cells, Caspase-Glo 3/7 luminescence, 3 h; percent of clofoctol response, vehicle zero; caspase activation, % (no concentration beside the values); 330,000 tested, 0.066% active; AID 2462;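 active means over half of replicate activation scores above 10%, or exactly half above 10 with the replicate mean above 10; inconclusive means replicate mean below 10 yet half the replicates above 10; inactive means over half of replicates below 10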
cAMP nonselect: counter-screen for MC4R antagonists: nonselective cAMP signaling inhibitors. inhibition, % at 6.5 µM. parental U2OS, forskolin cAMP, LANCE TR-FRET. AID 602193. shares compounds with MC4R antag cAMP. 1,600 tested, 26% active;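 active means mean inhibition over triplicates above the low-control well mean plus 3 SD, set per campaign, cut at about 13% in these data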;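 further: signal is single emission at 671 nm which falls as cellular cAMP rises; 0% = forskolin-stimulated wells and 100% = buffer without forskolin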
MC4R cAMP antag: human MC4R cAMP antagonism confirmation. inhibition, % at 6.5 µM. MC4R-expressing cells, MTII-stimulated cAMP, TR-FRET. 1,600 tested, 27% active. shares compounds with MC4R antag cAMP; in the data active means inhibition above about 29%;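 further: 0% = agonist stimulated wells alone and 100% = agonist stimulated wells plus saturating reference antagonist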
* marks the source's active call; other numbers are inactive results. Only some compounds are listed: those with a hit (about 2% of all), similar ones and a draw of the others.

CC(Sc1ccsc1[N+](=O)[O-])C(=O)NCc1ccccc1 (centres undefined) was read as XBP1 UPR activ -0.3, CHOP UPR activ -1.8 and A1 inh 0.3.
`Cc1cccc(Cn2ncc(Cl)c(Cl)c2=O)c1` gave MC4R barr agon -2.0, XBP1 UPR activ 4.2, CHOP UPR activ 19.1, MC4R antag cAMP 37.4*, A1 inh 0.0, cAMP nonselect 31.7* and MC4R cAMP antag 49.8*.
Screening CCOC(=O)Cc1cc(-c2ccc(OC)cc2)nc2ccc3ccccc3c12 returned MC4R barr agon 1.2, XBP1 UPR activ -1.9, CHOP UPR activ 1.4, MC4R antag cAMP 3.4 and A1 inh 0.0.
Screening C=C(C)CNC(=S)N/N=C/c1ccc([N+](=O)[O-])cc1 returned MC4R barr agon -0.1, XBP1 UPR activ 9.0, CHOP UPR activ 2.3, MC4R antag cAMP 30.2*, A1 inh 1.6, cAMP nonselect -0.5 and MC4R cAMP antag 1.6.
For CN(C)S(=O)(=O)c1ccc(-c2csc(N/N=C/c3ccc(O)cc3)n2)cc1 the results were MC4R barr agon 9.8*, XBP1 UPR activ -6.0, CHOP UPR activ 18.4, MC4R antag cAMP 31.9*, A1 inh -0.7, cAMP nonselect 1.4 and MC4R cAMP antag 28.6*.
Screening S=C(NC1CC1)NC1CCCc2ccccc21 (centres undefined) returned MC4R barr agon 3.2, XBP1 UPR activ -3.7, CHOP UPR activ -2.7, MC4R antag cAMP 28.5*, A1 inh 1.5, cAMP nonselect 5.5 and MC4R cAMP antag 3.7.
`Cc1ccc2nc(N3C(=O)C(O)=C(C(=O)c4ccc(C)o4)C3c3cccc(O)c3)sc2c1` (centres undefined) gave MC4R barr agon 0.3, XBP1 UPR activ 2.5, CHOP UPR activ 1.1, MC4R antag cAMP 31.4*, A1 inh -1.8, cAMP nonselect 1.8 and MC4R cAMP antag 13.3.
`Cc1cccn2c(CN3CCSCC3)c(C(=O)N3CCOCC3)nc12` gave MC4R barr agon 0.2, XBP1 UPR activ -1.4, CHOP UPR activ -1.0, MC4R antag cAMP 29.3*, A1 inh 0.1, cAMP nonselect 0.9 and MC4R cAMP antag 4.3.
`CC(C)c1ccc(Nc2nnc(SC3CCOC3=O)s2)cc1` (centres undefined) gave MC4R barr agon -2.9, XBP1 UPR activ 1.4, CHOP UPR activ 1.5, MC4R antag cAMP 30.9*, A1 inh -0.2, cAMP nonselect 41.1* and MC4R cAMP antag 32.9*.
`COCCNC(=O)C1(C)CCCN(CCS(=O)(=O)c2ccc(C)cc2)C1` (centres undefined) gave MC4R barr agon 1.2 and MC4R antag cAMP 0.4.
`C[C@H](CO)N1C[C@H](C)[C@@H](CN(C)C(=O)Nc2ccc3c(c2)OCO3)Oc2c(NC(=O)Nc3ccc(C(F)(F)F)cc3)cccc2C1=O` gave MC4R barr agon -0.5, XBP1 UPR activ 8.5, CHOP UPR activ 10.6, MC4R antag cAMP 55.6*, A1 inh 0.0, cAMP nonselect -1.8 and MC4R cAMP antag 30.0*.
`CCOC(=O)Cn1nnnc1CN(Cc1ccccc1)Cc1cc2cc(CC)ccc2[nH]c1=O` gave MC4R barr agon 2.5, XBP1 UPR activ -1.3, CHOP UPR activ 3.3, MC4R antag cAMP 29.7*, A1 inh -0.3, cAMP nonselect 2.6 and MC4R cAMP antag -0.3.
`Cc1cccc(NC(=O)Cn2c(O)c(N=NC(N)=S)c3ccccc32)c1` gave MC4R barr agon 2.4, XBP1 UPR activ -1.6, CHOP UPR activ 2.5, MC4R antag cAMP 2.9 and A1 inh 0.4.
COc1ccc(Nc2cccccc2=O)cc1 was read as MC4R barr agon -0.9, XBP1 UPR activ 3.5, CHOP UPR activ 2.8, MC4R antag cAMP -16.7 and A1 inh -1.5.
Screening CC1c2[nH]c3ccccc3c2CCN1C(=O)Nc1ccccc1 (centres undefined) returned MC4R barr agon 0.9, XBP1 UPR activ -3.9, CHOP UPR activ -0.2, MC4R antag cAMP -9.2 and A1 inh -0.7.
Screening Nc1nc(N)c2cc(S(=O)(=O)c3ccc4ccccc4c3)ccc2n1 returned MC4R barr agon 0.7 and MC4R antag cAMP 7.4.
